Screening results as filed in PubChem BioAssay.
TAG inh: inhibitors of triacylglycerol accumulation, primary screen, cell-based, uHTS, fluorescence, H9c2; inhibition, % at 12.5 µM; 230,000 compounds, 0.66% hits; AID 651582, 2012; H9c2 cells, Nile Red lipid (TAG) fluorescence; cells loaded with 200 µM oleic acid;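 active = pattern-corrected inhibition of lipid staining of at least 50% with the nuclear-stain viability signal not falling by more than 50%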;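 note: 0% = DMSO wells and 100% = triacsin C control wells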
ABHD5 PLIN5 PPI: ABHD5-PLIN5 interaction inhibitors, primary screen, cell lysate, split luciferase complementation, luminescence; inhibition, % at 4 µM; 360,000 compounds, 0.78% hits; Split G. princeps luciferase complementation, 4 h;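 active = inhibition above the mean inhibition across every tested compound plus 3 SD, cut at about 22% in these data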;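 note: 0% = DMSO only wells and the 100% control is not disclosed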
Target sequence (Q00G26 whole entry, looked up): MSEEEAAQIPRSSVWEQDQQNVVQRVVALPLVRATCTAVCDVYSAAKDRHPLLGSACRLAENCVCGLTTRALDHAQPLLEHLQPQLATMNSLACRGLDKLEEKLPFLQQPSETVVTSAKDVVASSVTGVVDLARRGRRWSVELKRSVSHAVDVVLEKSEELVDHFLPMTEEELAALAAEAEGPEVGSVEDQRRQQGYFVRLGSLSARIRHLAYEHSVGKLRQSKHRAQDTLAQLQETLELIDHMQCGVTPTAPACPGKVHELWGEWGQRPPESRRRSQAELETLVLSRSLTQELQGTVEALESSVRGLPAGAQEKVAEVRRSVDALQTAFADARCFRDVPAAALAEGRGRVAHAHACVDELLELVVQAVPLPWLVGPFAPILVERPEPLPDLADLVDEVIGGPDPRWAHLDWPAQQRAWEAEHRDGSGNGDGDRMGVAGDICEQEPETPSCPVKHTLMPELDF
Target sequence (Q8WTS1 whole entry, looked up): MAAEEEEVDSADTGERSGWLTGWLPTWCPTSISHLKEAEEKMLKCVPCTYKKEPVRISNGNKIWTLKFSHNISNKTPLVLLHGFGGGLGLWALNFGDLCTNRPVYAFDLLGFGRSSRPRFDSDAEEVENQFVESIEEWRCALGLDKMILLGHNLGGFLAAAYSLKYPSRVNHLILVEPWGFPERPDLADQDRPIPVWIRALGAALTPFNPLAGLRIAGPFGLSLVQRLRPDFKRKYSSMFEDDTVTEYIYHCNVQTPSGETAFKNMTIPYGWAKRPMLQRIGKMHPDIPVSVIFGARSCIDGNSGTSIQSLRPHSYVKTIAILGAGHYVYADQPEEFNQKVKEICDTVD
Rad51 HR inh: human RAD51 strand exchange inhibitors, primary screen, biochemical, fluorescence | DNA repair protein RAD51 homolog 1 (Homo sapiens), Q06609 | hRad51 DNA strand exchange, fluorescence dequenching | inhibition, % at 10 µM | 200,000 compounds, 0.085% hits;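 active = inhibition above 40% at the single screening dose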;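 note: 0% = DMSO control wells and 100% = blanks with heterologous ssDNA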
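Material: human Rad51–ssDNA filaments; Probe or stimulus: labelled 47-mer dsDNA for strand exchange; Doses: single 10 µM dose; Incubation: 37 °C 15-min filament assembly, 30-min compound preincubation, 15-min exchange; Technique: FRET fluorescence dequenching, excitation 485 nm, emission 520 nm; Measure: Fluorescence-based percent inhibition, control- and blank-normalised; Benchmarks: plate control and blank wells.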
HIF activator: HIF pathway transcriptional activators, primary screen, cell-based, U2OS HRE-luciferase, luminescence. U2OS HRE-luciferase reporter; normalized: DMSO 0%, desferrioxamine 100%. activation, % at 7.5 µM (by protocol). 300,000 compounds, 0.32% hits;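 active = mean activation of at least 10% of the iron chelator positive control signal, with at least half of replicates also reaching 10%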
GAA850 FXN act: FXN promoter activators, primary screen, cell-based, luciferase luminescence, HEK293 lucGAA850. 360,000 compounds, 0.56% hits. HEK293 lucGAA850 FXN promoter luciferase reporter, 24 h; percent of 10 µM SAHA response. activation, % at 6 µM;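 active = activation above the average of all compounds screened plus 3 SD, cutoff fixed separately per campaign, cut at about 7.5% in these data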;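 note: 0% = DMSO wells and 100% = 10 µM SAHA wells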
Hsp70 act: Hsp70 transcriptional activators, primary screen, cell-based, HeLa, Hsp70 promoter luciferase, luminescence, 10 µM. 200,000 compounds, 0.04% hits. activation, % at 10 µM. HeLa Hsp70 promoter luciferase reporter; scaled: vehicle 0, proteasome-inhibitor control 100%. AID 1203, 2008;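 active = activation above the mean across all tested compounds plus 3 SD, cutoff set per campaign, cut at about 5.5% in these data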;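 note: 100% = MG132 at 30 µM as the positive control and 0% = DMSO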
* = called active by the depositor; i = inactive; . = no result given; ! = not confirmed by another sample. Sampled rows, rich in hits. Any-hit rate of the full collection: about 1.9%.

SMILES	TAG inh	ABHD5 PLIN5 PPI	Rad51 HR inh	HIF activator	GAA850 FXN act	Hsp70 act
Cc1ccc2c(c1)cc(C(=O)NCc1ccccc1)n2C	.	-1.8	.	23.0*	-2.5	.
O=C(C1=C[C@@H](C2CC2)C[C@@H](OCCCCO)O1)N1CCN(Cc2ccc3c(c2)OCO3)CC1	-18.2	2.2	10.8	40.0*	1.6	0.2
COc1ccc(OC)c(S(=O)(=O)NCC(=O)NC2CCCc3ccccc32)c1 (stereo unspecified)	7.2	1.5	.	.	-1.3	.
Cn1cnc([N+](=O)[O-])c1Sc1nc(N)nc2c1ncn2C1CC(O)C(CO)O1 (stereo unspecified)	13.7	2.4	.	.	-0.6	.
CC(C)(C)c1cc(C(=O)N2CCN(c3ncccn3)CC2)ccn1	16.3	5.3	2.0	881.6*	0.0	-0.1
Fc1ccc(-c2nc3c(Cl)cc(C(F)(F)F)cn3c2Cc2cccc(F)c2)cc1	.	15.2	.	.	.	.
Cc1ccccc1C[n+]1cccc2ccccc21	-26.9	8.3	.	-0.7	1.5	.
CC(=O)Nc1ccc(OCC(O)Cn2nc(C)c(C)c2C)cc1 (stereo unspecified)	.	0.1	.	-0.6	0.2	.
CCOC(=O)c1cc(C#N)c(N2CCCNCC2)nc1C(F)(F)F	.	2.8	.	-2.2	0.6	.
C[C@@H]1Cn2cnc(C(=O)NCC(=O)OC(C)(C)C)c2C(=O)N1	-4.2	-4.8	.	.	1.5	.
Cc1cccc2c3nc4ccccc4nc3n(CCCN3C(=O)c4ccccc4C3=O)c12	.	3.1	-7.0	0.2	2.8	0.1
COc1ccc(OC)c2sc(N(CCN(C)C)C(=O)/C=C/c3cccs3)nc12	.	22.1*	.	-4.2	-0.2	.
COc1ccc(C(=O)Nn2c(C)nc3ccccc3c2=O)cc1Br	.	-6.5	.	-12.5	-1.2	.
CCc1cccc2c(C(=O)CSc3nncn3-c3ccc(OC)cc3)c[nH]c12	.	1.9	3.6	-0.1	-0.8	-0.2
CC(C)=CCSc1nnc([C@@H](NC(=O)OC(C)(C)C)C(C)C)o1	.	-6.4	-3.6	0.2	-3.1	-0.4
Cc1cc(NC(=O)CSc2ccc(-c3ccc(Br)cc3)nn2)no1	-0.1	1.7	.	0.5	3.5	.
C[C@H](CO)N1C[C@H](C)[C@@H](CN(C)Cc2ccc(C(=O)O)cc2)Oc2c(NC(=O)C3CC3)cccc2C1=O	8.3	5.2	.	.	-0.2	.
Cc1ccc(S(=O)(=O)NC2=C(N3CCN(Cc4ccccc4)CC3)C(=O)c3ccccc3C2=O)cc1	.	-21.7	.	-0.2	-1.4	-0.3
Cc1ncc(CO)c(/C=N/Nc2ccc(C(F)(F)F)cn2)c1O	.	-11.0	.	9.6*	-5.6	.
C=CCOc1ccc(/C=C2\SC(=Nc3cccnc3)NC2=O)cc1	11.8	-0.8	-65.6	84.3*	1.0	.
O=C(O)c1cccc(N/N=C/c2ccc(OC(F)(F)F)cc2)c1	.	5.0	.	-1.2	6.5	.
O=C(CSC1=NNC(c2ccccn2)S1)Nc1ccc(C(F)(F)F)cc1 (stereo unspecified)	32.2	0.7	7.4	25.3*	1.5	.
COc1ccc(NC(=S)N(CCCN2CCOCC2)Cc2cn(C)c3ccccc23)cc1OC	.	-3.4	8.0	0.1	0.0	0.0
COc1ccc(CNC(=O)/C=C/c2ccc(OCCCF)cc2)cc1OC	39.9	-3.1	11.5	-0.5	0.3	-0.3
CCc1ccc(S(=O)(=O)/N=C2/C=C(Sc3ncn[nH]3)C(=O)c3ccccc32)cc1	.	32.3*	4.0	.	-14.4	-0.3
SMILES	TAG inh	ABHD5 PLIN5 PPI	Rad51 HR inh	HIF activator	GAA850 FXN act	Hsp70 act
O=C(Nc1ccc2c(c1)OCCO2)c1cccc(S(=O)(=O)N2CCCCC2)c1	.	4.9	121.7*	0.4	-3.5	-0.1
COCCNC(=O)C1(C)Cc2c(-c3cccc(C(F)(F)F)c3)ccnc2O1 (stereo unspecified)	3.1	0.6	.	.	-3.7	.
CCCCn1c(SCC(=O)Nc2sc3c(c2C(N)=O)CCC3)nnc1-c1ccccc1	16.2	22.0*	-1.0	-0.3	1.9	0.4
CC(=O)Nc1ccc2sn(-c3ccccc3)c(=O)c2c1	18.6	84.8*	.	.	-6.9	.
O=[N+]([O-])c1c(Nc2ccccc2O)ccc2nonc12	-1.1	2.3	8.3	-0.5	3.1	0.0
COc1ccc(CS(=O)(=O)/C(Cl)=C(/Cl)C(=O)Nc2ccc(OC)nc2)cc1	80.7	41.0*	4.4	-3.7	-15.3	2.7
Cc1nnc(SCC(=O)c2ccc(Cl)cc2)s1	-10.0	-9.8	40.5*	1.7	2.9	0.0
S=C(Nc1ccc2cn[nH]c2c1)Nc1ccccc1Cl	.	-17.5	.	10.6*	2.3	1.3
Cn1cc(-c2csc(C(O)c3ccccc3)n2)cn1 (stereo unspecified)	1.8	1.8	.	.	0.5	.
COc1ccc(-n2cnnc2SCC(=O)Nc2cc(C)on2)cc1	-2.7	0.9	44.4*	0.0	2.6	-0.4
COc1ccc(/C=N\NC(=O)c2cc(O)c(O)c(O)c2)cc1CN1CCN(c2ccc(F)cc2)CC1	.	22.2*	3.9	0.1	4.3	-0.4
CCn1c(SCc2c(Cl)cccc2Cl)nc2nc3c(cc2c1=O)CCCC3	-0.3	-4.8	.	-0.1	1.3	.
C=C(CN(C)C)C(=O)c1cc(C)ccc1C	20.2	67.1*	.	.	-12.2	.
CCCCN(C(=O)c1c(C)[nH]c(C(=O)OCC)c1C)c1ccccc1	.	-1.8	-7.6	10.4*	1.4	0.1
CCCN(CCC)C(=O)C1CCN(c2ccc(S(=O)(=O)N3CCOCC3)cc2[N+](=O)[O-])CC1	-0.9	-6.2	.	0.1	-0.1	.
CC1S/C(=N/N=C2CCCCC2)NC1=O (stereo unspecified)	.	-3.1	4.7	-0.1	1.8	0.3
CCc1ccc(S(=O)(=O)c2ccc(-n3nc(C)cc3N)cc2)cc1	-4.4	-1.4	1.9	-0.2	-0.5	-0.2
COC(=O)c1ccc(C)cc1	.	2.8	.	.	2.2	.
COCCNC(=O)c1sc2nc(-c3ccccc3)cn2c1C	27.1	1.6	.	71.0*	2.4	-0.3
COc1ccc2[nH]cc(C(=O)CCl)c2c1	72.4*	15.7	6.4	3.5	-2.7	.
CCOCCCNC(=O)C1CCCN(S(=O)(=O)c2cccc3nsnc23)C1 (stereo unspecified)	.	0.1	.	0.9	0.9	.
COc1ccc(CCN2C(=O)C=CC2=O)cc1OC	24.8	52.8*	.	.	-5.7	.
